In ChEMBL document CHEMBL1159084, “Synthesis and structure-activity relationship of 1,2,4-triazole-containing diarylpyrazolyl carboxamide as CB1 cannabinoid receptor-ligand” (Bioorg Med Chem, 2010) one finds IC50 data, which are given here for 73 molecules.

In general, IC50 refers to the concentration that inhibits the measured activity by half. A higher IC50 goes with weaker potency in that assay.

In the test the target is Cannabinoid receptor 1 (Rattus norvegicus, UniProt P20272). Briefly: Displacement of [3H]CP-55940 from CB1 receptor in Sprague-Dawley rat cerebellar membrane. Set-up: species or system Cerebellum. In outline: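 Membranes came from cerebella of male Sprague Dawley rats (200–300 g), homogenized in TME buffer (50 mM Tris–HCl, 1 mM EDTA, 3 mM MgCl2, pH 7.4) and spun at 48,000g for 30 min at 4 °C. They were incubated 1 h at 30 °C in TME with 0.5% fatty-acid-free BSA, then filtered on PEI-soaked GF/B, washed and counted by scintillation. IC50 values are from single determinations.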
Cannabinoid receptor 1, sequence (P20272 whole entry): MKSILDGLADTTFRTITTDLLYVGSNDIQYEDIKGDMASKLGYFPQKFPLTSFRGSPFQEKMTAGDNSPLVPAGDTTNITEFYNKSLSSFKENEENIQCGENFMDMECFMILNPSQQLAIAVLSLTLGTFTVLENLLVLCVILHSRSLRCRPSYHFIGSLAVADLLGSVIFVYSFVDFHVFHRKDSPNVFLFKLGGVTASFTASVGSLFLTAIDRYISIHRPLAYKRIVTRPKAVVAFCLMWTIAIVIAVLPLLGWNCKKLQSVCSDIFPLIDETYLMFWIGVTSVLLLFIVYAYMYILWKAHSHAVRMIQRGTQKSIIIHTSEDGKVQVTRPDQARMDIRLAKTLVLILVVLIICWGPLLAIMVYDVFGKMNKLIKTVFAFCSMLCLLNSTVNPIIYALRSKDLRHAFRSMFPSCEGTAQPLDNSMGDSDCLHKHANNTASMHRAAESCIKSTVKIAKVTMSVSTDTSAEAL
`CC(C)(NC(=O)c1nn(-c2ccc(Cl)cc2Cl)c(-c2ccc(Cl)cc2)c1Cn1cncn1)c1ccccc1` had an IC50 of 7.4 nM. Molecule `O=C(NC1(C(F)(F)F)CC1)c1nn(-c2ccccc2Cl)c(-c2ccc(Br)cc2)c1Cn1cncn1` displayed an IC50 of 9.15 nM. Consider `O=C(NC1(c2ccccc2)CC1)c1nn(-c2ccc(Cl)cc2Cl)c(-c2ccc(Cl)cc2)c1Cn1cncn1`, for which the IC50 stood at 5.1 nM. As to `O=C(NC1(c2ccc(Cl)cc2)CC1)c1nn(-c2ccc(Cl)cc2Cl)c(-c2ccc(Br)cc2)c1Cn1cncn1`, the half-inhibitory concentration (IC50) came out at 2.8 nM.

In turn, `CCN1CCN(C(=O)c2nn(-c3ccccc3Cl)c(-c3ccc(Cl)cc3)c2Cn2cncn2)CC1` registered an IC50 of 1050 nM. Regarding `CC(C)(NC(=O)c1nn(-c2ccc(Cl)cc2Cl)c(-c2ccc(Cl)cc2)c1Cn1cncn1)c1ccc(Cl)cc1`, the IC50 amounted to 3.33 nM.

In the case of `O=C(c1nn(-c2ccc(Cl)cc2Cl)c(-c2ccc(Cl)cc2)c1Cn1cncn1)N1CCN(c2cccc(Cl)c2Cl)CC1`, the IC50 was 5.5 nM. To `O=C(c1nn(-c2ccccc2Cl)c(-c2ccc(Cl)cc2)c1Cn1cncn1)N1CCN(c2ccccc2)CC1` belongs 11.5 nM; to `CC(NC(=O)c1nn(-c2ccc(Cl)cc2Cl)c(-c2ccc(Cl)cc2)c1Cn1cncn1)c1ccc(Cl)cc1Cl` (stereo not drawn), 2.6 nM. As for `O=C(c1nn(-c2ccc(Cl)cc2Cl)c(-c2ccc(Cl)cc2)c1Cn1cncn1)N1CCN(c2ccccc2)CC1`, the figure is 8.88 nM; as for `CCC(C)(C)NC(=O)c1nn(-c2ccccc2Cl)c(-c2ccc(Cl)cc2)c1Cn1cncn1`, 11.9 nM. To `O=C(NNC(=O)C1CCCCC1)c1nn(-c2ccc(Cl)cc2Cl)c(-c2ccc(Cl)cc2)c1Cn1cncn1` belongs 189 nM; to `O=C(NC1(C(F)(F)F)CC1)c1nn(-c2ccccc2Cl)c(-c2ccc(Cl)cc2)c1Cn1cncn1`, 4.75 nM. On to `CCC(C)(C)NC(=O)c1nn(-c2ccccc2Cl)c(-c2ccc(Br)cc2)c1Cn1cncn1`, for which the IC50 came to 8.99 nM. To `O=C(NC1CCCCC1)c1nn(-c2ccc(Cl)cc2Cl)c(-c2ccc(Br)cc2)c1Cn1cncn1` belongs 4.38 nM.

`C[C@H]1CC[C@@H](NC(=O)c2nn(-c3ccc(Cl)cc3Cl)c(-c3ccc(Cl)cc3)c2Cn2cncn2)CC1` showed an IC50 of 17.1 nM. As for `CN1CCN(C(=O)c2nn(-c3ccc(Cl)cc3Cl)c(-c3ccc(Cl)cc3)c2Cn2cncn2)CC1`, the figure is 1420 nM; as for `O=C(c1nn(-c2ccc(Cl)cc2Cl)c(-c2ccc(Cl)cc2)c1Cn1cncn1)N1CCN(c2cccc(Cl)c2)CC1`, 7.33 nM.

For `O=C(NCc1ccccn1)c1nn(-c2ccc(Cl)cc2Cl)c(-c2ccc(Cl)cc2)c1Cn1cncn1`, the IC50 stood at 74.8 nM. As for `Cc1cccc(N2CCN(C(=O)c3nn(-c4ccc(Cl)cc4Cl)c(-c4ccc(Cl)cc4)c3Cn3cncn3)CC2)c1C`, the figure is 11.5 nM; as for `CC(C)(C)NC(=O)c1nn(-c2ccccc2Cl)c(-c2ccc(Br)cc2)c1Cn1cncn1`, 7.9 nM; as for `O=C(NN1CCCCCC1)c1nn(-c2ccc(Cl)cc2Cl)c(-c2ccc(Br)cc2)c1Cn1cncn1`, 8.23 nM.

In turn, `O=C(NCc1ccccc1)c1nn(-c2ccccc2Cl)c(-c2ccc(Cl)cc2)c1Cn1cncn1` returned an IC50 of 14.1 nM. As to `CC(C)(C)NC(=O)c1nn(-c2ccc(Cl)cc2Cl)c(-c2ccc(Cl)cc2)c1Cn1cncn1`, the concentration for half-maximal inhibition (IC50) came out at 4.9 nM. To `O=C(NC1(C(F)(F)F)CC1)c1nn(-c2ccc(Cl)cc2Cl)c(-c2ccc(Br)cc2)c1Cn1cncn1` belongs 3.31 nM. Molecule `O=C(c1nn(-c2ccc(Cl)cc2Cl)c(-c2ccc(Br)cc2)c1Cn1cncn1)N1CCN(c2cccc(Cl)c2)CC1` showed an IC50 of 7.22 nM. In turn, `N#CC1(NC(=O)c2nn(-c3ccccc3Cl)c(-c3ccc(Br)cc3)c2Cn2cncn2)CC1` registered an IC50 of 19.6 nM. To `CC(NC(=O)c1nn(-c2ccc(Cl)cc2Cl)c(-c2ccc(Cl)cc2)c1Cn1cncn1)c1ccc(Br)cc1` (stereo not drawn) belongs 2.6 nM.

`CCCCC(CC)CNC(=O)c1nn(-c2ccc(Cl)cc2Cl)c(-c2ccc(Cl)cc2)c1Cn1cncn1` (stereo not drawn) showed an IC50 of 20.2 nM. As for `O=C(NCc1ccccn1)c1nn(-c2ccccc2Cl)c(-c2ccc(Br)cc2)c1Cn1cncn1`, the figure is 63.4 nM; as for `O=C(NC1(C(F)(F)F)CCC1)c1nn(-c2ccccc2Cl)c(-c2ccc(Br)cc2)c1Cn1cncn1`, 7.48 nM.

Consider `O=C(NC1CCCC1)c1nn(-c2ccc(Cl)cc2Cl)c(-c2ccc(Cl)cc2)c1Cn1cncn1`, for which the IC50 turned out to be 6.9 nM. As for `O=C(NC1CCCCC1)c1nn(-c2ccc(Cl)cc2Cl)c(-c2ccc(Cl)cc2)c1Cn1cncn1`, the figure is 3.77 nM. As for `O=C(NN1CCCCC1)c1nn(-c2ccc(Cl)cc2Cl)c(-c2ccc(Cl)cc2)c1Cn1cncn1`, the figure is 3.83 nM; as for `CCC(C)(C)NC(=O)c1nn(-c2ccc(Cl)cc2Cl)c(-c2ccc(Cl)cc2)c1Cn1cncn1`, 3.01 nM. As for `O=C(c1nn(-c2ccccc2Cl)c(-c2ccc(Br)cc2)c1Cn1cncn1)N1CCN(c2ccccc2)CC1`, the figure is 8.01 nM; as for `O=C(c1nn(-c2ccccc2Cl)c(-c2ccc(Br)cc2)c1Cn1cncn1)N1CCN(c2ncccn2)CC1`, 22.3 nM. For `O=C(NC1(c2ccc(Cl)cc2)CC1)c1nn(-c2ccc(Cl)cc2Cl)c(-c2ccc(Cl)cc2)c1Cn1cncn1`, the IC50 is 5.09 nM. `O=C(NC1(c2ccc(Cl)cc2)CC1)c1nn(-c2ccccc2Cl)c(-c2ccc(Cl)cc2)c1Cn1cncn1`: the concentration for half-maximal inhibition (IC50) was 9.03 nM. Turning to `Cc1cccc(N2CCN(C(=O)c3nn(-c4ccc(Cl)cc4Cl)c(-c4ccc(Br)cc4)c3Cn3cncn3)CC2)c1C`, the IC50 was determined as 3.8 nM. In the case of `Cc1cccc(N2CCN(C(=O)c3nn(-c4ccccc4Cl)c(-c4ccc(Cl)cc4)c3Cn3cncn3)CC2)c1C`, the IC50 worked out at 6.09 nM. To `CN1CCN(C(=O)c2nn(-c3ccccc3Cl)c(-c3ccc(Br)cc3)c2Cn2cncn2)CC1` belongs 901 nM; to `CC(C)(NC(=O)c1nn(-c2ccc(Cl)cc2Cl)c(-c2ccc(Br)cc2)c1Cn1cncn1)c1ccc(Cl)cc1`, 2.99 nM; to `CCN1CCN(C(=O)c2nn(-c3ccc(Cl)cc3Cl)c(-c3ccc(Br)cc3)c2Cn2cncn2)CC1`, 285 nM. To `C[C@@H]1CCCC[C@@H]1NC(=O)c1nn(-c2ccc(Cl)cc2Cl)c(-c2ccc(Cl)cc2)c1Cn1cncn1` (single isomer, unassigned) belongs 18.3 nM. With `CC1CCCC(C)N1NC(=O)c1nn(-c2ccc(Cl)cc2Cl)c(-c2ccc(Cl)cc2)c1Cn1cncn1` (stereo not drawn), the IC50 worked out at 11.4 nM.

Take `CC(C)(C)NC(=O)c1nn(-c2ccc(Cl)cc2Cl)c(-c2ccc(Br)cc2)c1Cn1cncn1`: the IC50 was 2.9 nM. Molecule `O=C(NC1CCCCCC1)c1nn(-c2ccccc2Cl)c(-c2ccc(Cl)cc2)c1Cn1cncn1` gave an IC50 of 9.7 nM. To `O=C(c1nn(-c2ccccc2Cl)c(-c2ccc(Cl)cc2)c1Cn1cncn1)N1CCN(c2cccc(Cl)c2)CC1` belongs 4.08 nM; to `CC(NC(=O)c1nn(-c2ccccc2Cl)c(-c2ccc(Cl)cc2)c1Cn1cncn1)C(C)(C)C` (stereo not drawn), 6.22 nM. In the case of `CN1CCN(C(=O)c2nn(-c3ccccc3Cl)c(-c3ccc(Cl)cc3)c2Cn2cncn2)CC1`, the IC50 is 961 nM. With `CN1CCN(C(=O)c2nn(-c3ccc(Cl)cc3Cl)c(-c3ccc(Br)cc3)c2Cn2cncn2)CC1`, the IC50 was 1340 nM. To `CCNC1(C(N)=O)CCN(C(=O)c2nn(-c3ccc(Cl)cc3Cl)c(-c3ccc(Cl)cc3)c2Cn2cncn2)CC1` belongs 878 nM; to `CC(NC(=O)c1nn(-c2ccc(Cl)cc2Cl)c(-c2ccc(Cl)cc2)c1Cn1cncn1)C(C)(C)C` (stereo not drawn), 8.44 nM. Molecule `O=C(NC1(c2ccccc2)CC1)c1nn(-c2ccccc2Cl)c(-c2ccc(Cl)cc2)c1Cn1cncn1` yielded an IC50 of 5.81 nM.

Regarding `O=C(N[C@H]1CCCC[C@@H]1O)c1nn(-c2ccc(Cl)cc2Cl)c(-c2ccc(Cl)cc2)c1Cn1cncn1`, the IC50 turned out to be 60.7 nM. As for `O=C(NCC1CCCCC1)c1nn(-c2ccc(Cl)cc2Cl)c(-c2ccc(Cl)cc2)c1Cn1cncn1`, the figure is 22.8 nM; as for `O=C(NC1CCCCC1)c1nn(-c2ccccc2Cl)c(-c2ccc(Cl)cc2)c1Cn1cncn1`, 6.6 nM. As for `C[C@H]1CCCC[C@@H]1NC(=O)c1nn(-c2ccc(Cl)cc2Cl)c(-c2ccc(Cl)cc2)c1Cn1cncn1`, the figure is 12.9 nM; as for `O=C(NC1CCCCCC1)c1nn(-c2ccccc2Cl)c(-c2ccc(Br)cc2)c1Cn1cncn1`, 2.7 nM; as for `O=C(NCc1ccccc1)c1nn(-c2ccc(Cl)cc2Cl)c(-c2ccc(Br)cc2)c1Cn1cncn1`, 13 nM. Consider `O=C(NC1(C(F)(F)F)CC1)c1nn(-c2ccc(Cl)cc2Cl)c(-c2ccc(Cl)cc2)c1Cn1cncn1`, for which the IC50 was 4.5 nM. `CCC(C)(C)NC(=O)c1nn(-c2ccc(Cl)cc2Cl)c(-c2ccc(Br)cc2)c1Cn1cncn1` showed an IC50 of 3.67 nM. For the molecule `O=C(c1nn(-c2ccc(Cl)cc2Cl)c(-c2ccc(Br)cc2)c1Cn1cncn1)N1CCN(c2cccc(Cl)c2Cl)CC1`, the IC50 was 5.74 nM. As for `O=C(c1nn(-c2ccc(Cl)cc2Cl)c(-c2ccc(Cl)cc2)c1Cn1cncn1)N1CCN(c2ncccn2)CC1`, the figure is 56 nM; as for `O=C(NC1(c2ccccc2)CC1)c1nn(-c2ccc(Cl)cc2Cl)c(-c2ccc(Br)cc2)c1Cn1cncn1`, 7.86 nM. To `CCN1CCCC1CNC(=O)c1nn(-c2ccc(Cl)cc2Cl)c(-c2ccc(Cl)cc2)c1Cn1cncn1` (stereo not drawn) belongs 4020 nM; to `O=C(NC1CCCCCC1)c1nn(-c2ccc(Cl)cc2Cl)c(-c2ccc(Cl)cc2)c1Cn1cncn1`, 11.2 nM; to `O=C(NC1CCCCCC1)c1nn(-c2ccc(Cl)cc2Cl)c(-c2ccc(Br)cc2)c1Cn1cncn1`, 8.49 nM. As for `O=C(NNC(=O)C1(C(F)(F)F)CC1)c1nn(-c2ccc(Cl)cc2Cl)c(-c2ccc(Cl)cc2)c1Cn1cncn1`, the figure is 126 nM; as for `O=C(NN1CCCCC1)c1nn(-c2ccccc2Cl)c(-c2ccc(Br)cc2)c1Cn1cncn1`, 5.23 nM; as for `O=C(c1nn(-c2ccc(Cl)cc2Cl)c(-c2ccc(Br)cc2)c1Cn1cncn1)N1CCN(c2ccccc2)CC1`, 12.5 nM. Turning to `CC(NC(=O)c1nn(-c2ccccc2Cl)c(-c2ccc(Br)cc2)c1Cn1cncn1)C(C)(C)C` (stereo not drawn), the IC50 came out at 6 nM.
